Screening results deposited in PubChem BioAssay by The Scripps Research Institute Molecular Screening Center.
Sampled rows, rich in hits. Any-hit rate of the full collection: about 4.3%.
STAT3 activator – activators of IL-6 induced STAT3 signaling | U3A cells, IL-6 STAT3-luciferase reporter, luminescence; 100% = signal with IL-6 EC80 alone | activation (% of control), % at 5.6 µM | hit rate 0.91% among 190,000 | AID 871;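 active = activation above the screen-wide mean of compound activation plus 3 SD, cut at about 130% in these data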
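Material: STAT3-luciferase reporter U3A cells; Probe or stimulus: IL-6 (33 ng/mL); Incubation: compound pre-incubation 1 h before IL-6, then 6 h stimulation at 37 °C; Technique: luminescence from STAT3-driven luciferase reporter; Evaluation: % activation versus median of IL-6-stimulated wells; Controls: IL-6-only high control.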
STAT1 inh-1 – inhibitors of IFN-gamma induced STAT1 signaling; NIH 3T3 STAT1-luciferase reporter, luminescence; inhibition, % at 5.5 µM; hit rate 0.35% among 200,000;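 active = inhibition above a set limit, the mean inhibition across all tested compounds plus 3 SD, cut at about 34% in these data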
STAT3 blocker – inhibitors of IL-6 induced STAT3 signaling | U3A cells, IL-6 STAT3-luciferase reporter, luminescence; host cell line lacks STAT1 | inhibition, % at 5.5 µM | hit rate 0.89% among 190,000;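 active = inhibition above the mean inhibition across all screened compounds plus 3 SD, cut at about 44% in these data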
STAT1 activator – STAT1 signaling activation | NIH 3T3 STAT1-luciferase reporter, IFN-gamma, luminescence; 100% = IFN-gamma alone, no compound | activation (% of control), % at 5.5 µM | hit rate 2.6% among 200,000 | AID 932;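 active = activation above the screen-wide mean activation plus 3 SD, cut at about 130% in these data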
STAT1 inh-2 – STAT1 inhibition, confirmation assay. shares compounds with STAT1 inh-1. NIH 3T3 STAT1-luciferase reporter, IFN-gamma, luminescence. inhibition, % at 5.5 µM. hit rate 55% among 200;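 active = triplicate mean inhibition exceeding the hit cutoff computed for the primary STAT1 screen, cut at about 35% in these data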
NFkB inh STAT1ct – counter-screen for STAT1 inhibitors: NF-kappaB inhibition | HEK293T NF-kB luciferase reporter, TNF-alpha induced, luminescence | hit rate 30% among 200 | inhibition, % at 5.7 µM | shares compounds with STAT1 inh-1 | AID 1303;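 active = inhibition above the mean of solvent-only control wells plus 3 SD of those wells, cut at about 15% in these data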
STAT3 inh 2 – inhibits STAT3, counter-screen to STAT1 inhibitors | shares compounds with STAT1 inh-1 | U3A cells, IL-6 STAT3 luciferase reporter, luminescence; cells lacking STAT1 | inhibition, % at 5.7 µM | hit rate 20% among 200 | AID 1310;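 active = inhibition above the mean of solvent-only control wells plus 3 SD, set per campaign, cut at about 25% in these data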
STAT1 activ conf – STAT1 activation, confirmation assay; shares compounds with STAT1 activator; hit rate 97% among 1,200; activation (% of control), % at 5.7 µM; AID 1262; NIH 3T3 STAT1-luciferase reporter, IFN-gamma potentiation, luminescence; 100% = IFN-gamma EC80 alone, no compound;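 active = activation above a set limit carried over from the earlier primary STAT1 screen, cut at about 140% in these data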
NFkB act – NF-kappaB activation in STAT1 activator counter-screen. HEK293T NF-kB luciferase reporter, TNF-alpha stimulated, luminescence; 100% = TNF-alpha with vehicle only. shares compounds with STAT1 activator. hit rate 43% among 1,200. activation (% of control), % at 5.7 µM. AID 1306;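 active = activation above the mean of solvent-only control wells plus 3 SD, set per campaign, cut at about 130% in these data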;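 also: TNF-alpha given at a submaximal dose yielding about 80% of full reporter signal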
STAT3 act 2 – counter-screen for STAT1 activators: human STAT3 activation; activation (% of control), % at 5.7 µM; hit rate 46% among 1,200; AID 1316; shares compounds with STAT1 activator; U3A cells STAT3-luciferase reporter, IL-6, luminescence; cells lack STAT1; 100 = IL-6 alone, no compound effect;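 active = activation above the solvent-only control well mean plus 3 SD, set per plate batch, cut at about 110% in these data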;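 also: higher means more STAT3 reporter activation so hits are non-selective activators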
A number is an active result; i = inactive; nt = no result shown.

SMILES	STAT3 activator	STAT1 inh-1	STAT3 blocker	STAT1 activator	STAT1 inh-2	NFkB inh STAT1ct	STAT3 inh 2	others
Cc1ccc(NC(=O)c2ccc(OC(=O)COc3cccc(Cl)c3)cc2)cc1	i	i	i	154	nt	nt	nt	STAT1 activ conf=170;NFkB act=i;STAT3 act 2=111
CC(C)C(=O)Nc1ccc(-c2nc3ccccc3c(=O)o2)cc1	i	38	i	i	i	i	i
Cc1oc(-c2ccc(-c3ccccc3)cc2)nc1CN1CCN(CC(=O)N(C)C)CC1	i	i	i	155	nt	nt	nt	STAT1 activ conf=191;NFkB act=i;STAT3 act 2=128
COc1ccc(CNc2ncnc3cc(Cl)ccc23)cc1OC	i	41	i	i	35	i	i
CC(=O)Oc1c(S(=O)(=O)c2ccccc2)c(C)nn1C(C)(C)C	i	i	i	i	nt	nt	nt
COc1ccc(-c2cc(C(F)(F)F)nc(S(=O)(=O)CCCC(=O)Nc3cc(C)on3)n2)cc1OC	i	51	i	i	46	i	i
Cc1c(-c2nc(N)nc(Nc3ccccc3F)n2)oc2ccccc12	i	i	i	198	nt	nt	nt	STAT1 activ conf=232;NFkB act=141;STAT3 act 2=114
COc1ccc(CC(=O)Nc2ccc(-c3cn4ccccc4n3)cc2)cc1OC	i	i	i	i	nt	nt	nt
Cc1ccc(C(=O)COC(=O)c2cc(=O)[nH]c3ccccc23)cc1C	i	i	i	163	nt	nt	nt	STAT1 activ conf=203;NFkB act=136;STAT3 act 2=121
CCCCNC(=O)c1ccccc1Cl	i	i	i	i	nt	nt	nt
C/C(=N\N=c1/scc(C)n1Cc1ccco1)c1cccc([N+](=O)[O-])c1	i	i	i	i	nt	nt	nt
CN1/C(=C\C=O)C(C)(C)c2ccccc21	i	i	i	i	nt	nt	nt
Cc1cc(C(=O)CN2C(=O)NC3(CCCCC3C)C2=O)c(C)n1Cc1cccs1 (stereo unspecified)	i	i	i	155	nt	nt	nt	STAT1 activ conf=175;NFkB act=i;STAT3 act 2=125
Clc1ccc(-c2cn3c(n2)SCC3)cc1	i	i	i	158	nt	nt	nt	STAT1 activ conf=183;NFkB act=137;STAT3 act 2=122
COc1cc(/C=C/C(=O)O)cc(S(=O)(=O)NCCO)c1OC	i	i	i	i	nt	nt	nt
COc1ccc(NC(=O)c2noc3c2CCCCC3)cc1	i	i	i	169	nt	nt	nt	STAT1 activ conf=212;NFkB act=138;STAT3 act 2=i
COC(=O)c1sccc1NC(=O)C1C2C=CC(C2)C1C(=O)O (stereo unspecified)	i	i	i	i	nt	nt	nt
Cc1ccc(S(=O)(=O)c2nc(-c3cccs3)oc2NCCCN(C)C)cc1	i	i	i	i	nt	nt	nt
CC(C)c1ccc(NC(=O)c2cc(Br)ccc2Br)cc1	i	i	i	i	nt	nt	nt
CCCc1cc(C(=O)Nc2cc(Br)ccc2O)no1	i	i	i	i	nt	nt	nt
CCCCCCSc1nsc(NC(=O)CC(C)C)n1	i	i	i	i	nt	nt	nt
CCN1C(=S)SC(=O)C1=C1C=C(C)N(CCO)C(C)=C1	i	i	i	158	nt	nt	nt	STAT1 activ conf=190;NFkB act=i;STAT3 act 2=124
CCCC(=O)Nc1cccc(-c2nc3ccccc3c(=O)o2)c1	i	37	i	i	i	i	i
COc1cccc(C(=O)Nc2cc3c(cc2C(C)=O)OCCO3)c1	i	i	i	i	nt	nt	nt
Cc1ccsc1C(=O)NNC(=O)C1C2C=CC(C2)C1C(=O)O (stereo unspecified)	i	i	i	184	nt	nt	nt	STAT1 activ conf=131;NFkB act=i;STAT3 act 2=i
SMILES	STAT3 activator	STAT1 inh-1	STAT3 blocker	STAT1 activator	STAT1 inh-2	NFkB inh STAT1ct	STAT3 inh 2	others
Cc1ccc(C(=O)N/C(=C/c2ccco2)C(=O)NCCc2c[nH]c3ccccc23)cc1	i	i	i	i	nt	nt	nt
COc1cc(C2CC(=O)Nc3ccccc3S2)cc(OC)c1OC (stereo unspecified)	i	i	i	i	nt	nt	nt
Cn1c(-c2ccccc2)c(C(=O)CCl)c2ccccc21	i	37	i	i	36	40	i
COc1ccc2c(c1OC)C(=O)N1c3ccccc3C(=O)N(c3ccccc3F)C21 (stereo unspecified)	i	48	i	i	41	i	30
CCC(=O)NC(=S)Nc1ccc(NC(=S)NC(=O)c2ccccc2)cc1	i	83	i	i	53	38	i
CC(C)C(NC(=O)C(Cc1ccccc1)NC(=O)OCc1ccccc1)C(=O)O (stereo unspecified)	i	i	i	i	nt	nt	nt
CC(C)(C)C(=O)Nc1ccc(-c2nc3ccccc3c(=O)o2)cc1	i	41	i	i	i	i	i
COc1ccccc1CNc1ncnc2cc(Cl)ccc12	i	42	i	i	38	i	i
COC(=O)c1[nH]c2ccccc2c1NC(=O)CN1CCCCCC1	i	i	i	i	nt	nt	nt
Nc1ccccc1Nc1cc(-c2ccccc2)[nH]n1	i	i	i	225	nt	nt	nt	STAT1 activ conf=179;NFkB act=i;STAT3 act 2=i
COc1ccc(CNc2nc(-c3cccnc3)nn2C(=O)C(C)C)cc1	i	i	i	i	nt	nt	nt
O=C(Cc1c[nH]c2ccccc12)Nc1ccc(N2CCOCC2)cc1	i	i	i	i	nt	nt	nt
CN(C)S(=O)(=O)c1cc(NC(=O)[C@H](Cc2ccccc2)N2C(=O)c3ccccc3C2=O)ccc1Cl	i	i	i	i	nt	nt	nt
CCN(CC(=O)Nc1ccc2c(c1)OCCO2)C(=O)/C=C/c1ccc(F)cc1	i	i	i	i	nt	nt	nt
Cn1c(-c2ccc3c(c2)OCO3)cnc1NCc1ccccc1	i	i	i	i	nt	nt	nt
Nc1nc(-c2c[nH]c3ccccc23)cs1	i	i	i	i	nt	nt	nt
CCCCC(=O)N/N=C(C)/C=C/c1ccccc1F	i	45	i	i	i	i	i
COc1ccccc1-c1cc(C(F)(F)F)nc(S(=O)(=O)CCCC(=O)Nc2cccnc2Cl)n1	i	43	i	i	41	i	i
COc1ccc(C)cc1S(=O)(=O)N1CCOCC1	i	i	i	i	nt	nt	nt
COc1ccc(C(=O)N/N=C(\c2ccccc2)c2ccccn2)cc1	i	i	i	i	nt	nt	nt
Cc1ccccc1-n1c(Cn2c(=O)sc3ccccc32)nnc1SCC(=O)NCC1CCCO1 (stereo unspecified)	i	i	i	i	nt	nt	nt
O=C(Nc1ccccc1C(=O)O)c1ccc(Br)c(S(=O)(=O)NCc2ccccc2)c1	i	51	i	i	i	i	i
O=C(Nc1ccccc1N1CCOCC1)c1cc(Br)c(Br)s1	i	i	i	i	nt	nt	nt
COc1cccc(C(=O)Nc2ccc(F)cc2F)c1	i	i	i	i	nt	nt	nt
COc1ccc(CCNc2ncnc3cc(OC)c(OC)cc23)cc1OC	i	35	i	i	36	i	i
CCOC(=O)CSc1nc2cc3c(cc2cc1C#N)OCO3	i	i	i	155	nt	nt	nt	STAT1 activ conf=223;NFkB act=144;STAT3 act 2=115
